Sampled rows, rich in hits. Any-hit rate of the full collection: about 3.1%.
PGC1a acetyl inh = modulators of PGC1a acetylation | U2OS PGC1a acetylation, AlphaScreen anti-acetyl-lysine; with virally co-expressed GCN5 acetyltransferase | inhibition, % at 15.6 µM | 0.17% of 350,000 active | AID 651687;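 active = every replicate shows inhibition of at least 40%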;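 also: 0% = neutral control wells and 100% = positive control wells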
Env fusion inh = blocks HIV Env-driven cell-cell fusion. inhibition, % at 12.3 µM. 1.1% of 360,000 active. HeLa-JRFL Env/CEM21 cell fusion, luciferase;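 active = mean replicate inhibition score of at least 50 and every replicate individually at or above 50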;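 also: 0% = plate neutral controls and 100% = maraviroc near 300 nM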
FN deposition inh = fibronectin deposition inhibition; inhibition, % at 12.6 µM; AH1F fibroblasts, Alexa488-fibronectin deposition fluorescence, overnight; 0.086% of 350,000 active;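 active = mean inhibition across replicates of 30% or more, regardless of how many single replicates reach that level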;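 also: positive control wells lacked labelled fibronectin entirely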
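material = AH1F fibroblast monolayer depositing Alexa488-labelled fibronectin into matrix | amount = 10000 AH1F cells/well | buffer or medium = DMEM plus 2% serum, read in PBS | incubation = 1 h cell adhesion before compound, then overnight fibronectin incubation | detection = fluorescence at 485 nm excitation, 525 nm emission | evaluation = percent inhibition as loss of matrix-bound fibronectin fluorescence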
PAX8 reporter = inhibitors of PAX8 transcriptional activity in RMG-I cells; RMG-I TPO-luciferase reporter, SteadyGlo, 24 h; inhibition, % at 12.6 µM; 1.2% of 360,000 active; AID 652154;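 active = mean replicate inhibition at least 60% with every replicate also reaching 60%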;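 also: luciferase light reporting Pax8 driven TPO promoter activity; plate controls were median of neutral control wells for no effect and mitoxantrone controls for full effect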
FGF22 binding = binders of recombinant human FGF22 by thermal shift; AID 651658; activity (Tm shift, normalised), % at 9.99 µM; 1.5% of 340,000 active; Q9HCT0; SYPRO orange fluorescence; percent of sucrose octasulfate shift, DMSO zero;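 active = mean Tm shift, scaled 0 neutral to 100 positive control, at about 1.3% or above, every replicate too, limit read from the data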
Target sequence (Q9HCT0 whole entry, looked up): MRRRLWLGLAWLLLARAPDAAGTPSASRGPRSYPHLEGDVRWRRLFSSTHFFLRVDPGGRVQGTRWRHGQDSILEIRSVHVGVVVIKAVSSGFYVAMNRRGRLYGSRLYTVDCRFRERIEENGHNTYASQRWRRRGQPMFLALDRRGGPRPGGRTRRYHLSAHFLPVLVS
EWS-Fli block = inhibitors of EWS/Fli oncoprotein transcriptional activity; AID 651661; inhibition, % at 12.6 µM; 0.67% of 350,000 active; A673 NR0B1-luciferase reporter, viability-normalised;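 active = mean inhibition of at least 50% after viability correction, with every replicate also passing that limit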;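 also: firefly luciferase signal divided by Alamar Blue viability fluorescence both relative to DMSO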
* marks the source's active call; other numbers are inactive results; . = no result shown; [ ] = remark or other dose.

SMILES	PGC1a acetyl inh	Env fusion inh	FN deposition inh	PAX8 reporter	FGF22 binding	EWS-Fli block
COC(=O)c1ccc(N=Cc2c(C(F)(F)F)[nH][nH]c2=O)cc1	.	-77	-6	0	43*	-6
O=C(C[C@@H]1C[C@H]2c3cc(NS(=O)(=O)c4ccc(F)cc4)ccc3O[C@H]2[C@@H](CO)O1)NCc1ccc(Oc2ccccc2)cc1	-7	-306[16.7 µM]	.	91*	0	59*
COc1ccc(S(=O)(=O)Nc2ccc3c(c2)C(=O)N([C@H](C)CO)C[C@H](C)[C@H](CN(C)S(=O)(=O)c2ccc(F)cc2)OCCCC[C@H](C)O3)cc1	-20	-122[16.7 µM]	.	77*	0	10
Cn1cnc(S(=O)(=O)N2CCN(c3ccc(Cl)cc3)CC2)c1	.	12	5	-8	0	-5
O=C(C1=C[C@@H](c2ccccc2)C[C@@H](OCc2ccc(CO)cc2)O1)N1CCCC1	.	6[16.7 µM]	.	-18	0	-53
COc1ccccc1C(=O)O/N=C(\N)c1ccccn1	7	-4	1	7	0	-13
Cc1ccc(-n2c(SCc3ccc(C#N)cc3)nnc2-c2ccccn2)cc1	7	-8	7	29	.	.
COc1ccc(/C=C2\CN(Cc3ccccc3)C/C(=C\c3ccc(OC)cc3)C2=O)cc1	.	-22	-4	6	0	-9
Cc1cnc(NC(=O)c2ccc(OCC3CCCO3)cc2)s1 (stereo unspecified)	1	-2	.	24	0	64*
C[C@@H]1CN([C@@H](C)CO)C(=O)Cc2cc(NC(=O)C3CC3)ccc2O[C@H]1CN(C)Cc1ccc(-c2ccccc2)cc1	0	5[16.7 µM]	.	91*	1	8
Cc1ccccc1N1CCN(C(=O)c2ccc(Oc3ccc(C(F)(F)F)cn3)cc2)CC1	12	68*	2	.	.	.
NS(=O)(=O)c1ccc(CCNC(=O)c2cc(-c3ccccc3)nc3ccccc23)cc1	6	-7	2	-9	.	.
CCOC(=O)c1c(NC(=O)CN2CCN(c3ccc(Cl)cc3)CC2)sc(C)c1C	4	.	.	.	.	.
C[C@@H]1CN([C@H](C)CO)C(=O)c2cc(NC(=O)Cc3cn(C)c4ccccc34)ccc2O[C@@H]1CN(C)C(=O)Nc1ccccc1	108*	-4[16.7 µM]	.	54	0	-20
C[C@H](CO)N1C[C@H](C)[C@@H](CN(C)C(=O)NC2CCCCC2)Oc2c(NC(=O)c3nc4ccccc4s3)cccc2C1=O	26	.	15	.	0	3
C[C@H](CO)N1C[C@H](C)[C@H](CN(C)S(=O)(=O)c2ccc(F)cc2)Oc2cc(C#Cc3ccncc3)ccc2S1(=O)=O	4	10[16.7 µM]	.	.	0	12
O=C1C=C(c2ccccc2)C[C@H](c2cccs2)[C@H]1n1nnc([N+](=O)[O-])n1	.	.	-9	76*	.	.
Cc1ccc(S(=O)(=O)Nc2ccc3c(c2)C(=O)N([C@@H](C)CO)C[C@H](C)[C@@H](CN(C)C(=O)Nc2cccc4ccccc24)OCCCC[C@H](C)O3)cc1	-20	43[16.7 µM]	-5	70*	0	14
Cc1ccc(S(=O)(=O)Nc2ccc3c(c2)CC(=O)N([C@@H](C)CO)C[C@H](C)[C@H](CN(C)C(=O)Nc2c(C)noc2C)O3)cc1	9	7[16.7 µM]	.	-10	0	-7
C[C@@H]1CN([C@H](C)CO)S(=O)(=O)c2ccc(-c3ccc(C#N)cc3)cc2O[C@@H]1CN(C)Cc1cccc(F)c1	31	22[16.7 µM]	.	86*	0	24
Cc1ccccc1-c1ccc([C@@H]2[C@@H](CO)N3C(=O)CN(C(=O)Nc4ccc(F)cc4)C[C@@H]23)cc1	13	.	.	25	.	-7
Cc1ccc(C(c2nnnn2CS(=O)(=O)c2ccc(C)cc2)N2CCCC2)cc1 (stereo unspecified)	.	73*	-1	-1	42	2
O=C(Nc1ccccc1)[C@@H]1[C@@H](CO)[C@@H]2Cn3c(cccc3=O)[C@@H]2N1C(=O)C1CCC1	.	.	.	.	0	-8
C[C@H]1CN([C@@H](C)CO)C(=O)Cc2cc(NC(=O)NC3CCCCC3)ccc2O[C@H]1CN(C)C(=O)Nc1ccc(C(F)(F)F)cc1	0	-2[16.7 µM]	-5	-9	0	1
CCOC(=O)C1=C(C)N=c2s/c(=C/c3ccc(OCC(=O)O)cc3)c(=O)n2C1c1cc(OC)c(OC)c(OC)c1 (stereo unspecified)	3	5	0	-4	-1	9
SMILES	PGC1a acetyl inh	Env fusion inh	FN deposition inh	PAX8 reporter	FGF22 binding	EWS-Fli block
C[C@@H]1CN([C@@H](C)CO)C(=O)c2cc(NC(=O)Nc3ccc(F)cc3)ccc2O[C@@H](C)CCCCO[C@@H]1CN(C)S(=O)(=O)c1cccs1	-9	10[16.7 µM]	.	-29	0	-14
CNC[C@H]1Oc2ncc(-c3ccc(C)cc3)cc2C(=O)N([C@@H](C)CO)C[C@H]1C	0	-48[16.7 µM]	9	25	0	30
O=C(N[C@H]1C=C[C@H](CC(=O)N2CCc3ccccc3C2)O[C@@H]1CO)C1CCC1	7	-7[16.7 µM]	3	-2	1	-2
Fc1ccc(Cn2nnnc2C(c2ccc(Cl)cc2)N2CCSCC2)cc1 (stereo unspecified)	-8	52*	-2	9	.	.
C[C@@H]1CN([C@H](C)CO)S(=O)(=O)c2ccc(-c3cccnc3)cc2O[C@@H]1CN(C)Cc1cncnc1	7	-9[16.7 µM]	-9	.	0	-13
N#C/C(=C\c1c(N(Cc2ccccc2)Cc2ccccc2)nc2ccccn2c1=O)C(N)=O	.	58*	-2	-7	.	.
O=C(NCc1ccccc1)c1cccc(COc2ccc3c(c2)CCC3)c1	.	31	-1	17	.	.
Cc1nc(Nc2nc(CSc3nc4ccccc4[nH]3)cc(=O)[nH]2)nc2ccccc12	.	161*	.	102*	.	.
O=C(NCCN1C(=O)S/C(=C\c2ccc(OC(F)F)cc2)C1=O)c1cnccn1	.	.	14	128*	0	59*
C[C@@H]1CN([C@H](C)CO)C(=O)c2cc(NC(=O)Nc3ccccc3)ccc2O[C@@H]1CN(C)S(=O)(=O)c1ccccc1	1	75*[16.7 µM]	.	-29	0	1
Cc1ccc(S(=O)(=O)Nc2ccc3c(c2)C(=O)N([C@@H](C)CO)C[C@@H](C)[C@@H](CN(C)Cc2ccc(Cl)c(Cl)c2)OCCCC[C@@H](C)O3)cc1	-13	30[16.7 µM]	1	96*	.	-15
N#C/C(=C\C=C\c1ccccc1[N+](=O)[O-])C(=O)NCc1ccccc1	-128	-254	8	65*	0	42
CCCC(=O)Oc1ccc2c(C)cc(=O)oc2c1	.	8	0	4	0	-2
CN(C)NC(=S)Nc1ccc2nc(-c3ccccn3)c(-c3ccccn3)nc2c1	0	-26	4	.	.	.
CC(C)c1ccc(NC(=O)C[C@H]2CC[C@H]3[C@@H](COc4ccc(NC(=O)Nc5ccc(F)c(F)c5)cc4C(=O)N3C)O2)cc1	20	70*[16.7 µM]	.	75*	0	-1
O=C(O)c1cc(=O)n(Cc2ccccc2)c(=O)[nH]1	0	-14	7	16	0	-11

Screens (PubChem BioAssay)
